Test [1] deals with CCRF-CEM. Kind of test: Ratio of IC50 for teniposide-resistant CEM/VM1 cells over IC50 for drug-sensitive CCRF-CEM cells. The format is functional, Homo sapiens.
Test [2] is described as follows: Cytotoxicity against teniposide-resistant CEM/VM1 cells after 72 hrs. The conditions noted are these: Homo sapiens, CEM-VM1, 72 h. Format: cell-based. In a few lines: (§1)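 Leukemic lymphoblasts (parent CCRF-CEM, Pgp-overexpressing CEM/VLB100, topo II-altered CEM/VM-1) grown in RPMI 1640 with 10% FCS and antibiotics, 37 °C, 5% CO2. Serial dilutions in medium added to 2 × 10⁵ cells/mL for 3 days, medium not renewed. Survivors counted on a Coulter counter. Triplicate, averaged.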

Test [3] in a line: Cytotoxicity against vinblastine-resistant CEM/VLB100 cells after 72 hrs. Conditions: Homo sapiens, CEM/VLB100, 72 h. The format is cell-based. In a few lines: as §1
In test [4] the test system is CCRF-CEM. Kind of test: Cytotoxicity against drug-sensitive CCRF-CEM cells after 72 hrs. Format: cell-based. The conditions noted are these: Homo sapiens. In a few lines: as §1
Test [5] has as its system CCRF-CEM. The experiment in a line: Ratio of IC50 for vinblastine-resistant CEM/VLB100 cells over IC50 for drug-sensitive CCRF-CEM cells. The format is functional, Homo sapiens.

For `COc1cccc2c1C(=O)c1c(O)c3c(c(O)c1C2=O)C[C@@](O)(C(=O)CO)C[C@@H]3O[C@H]1C[C@H](N)[C@H](O)[C@H](C)O1` [DOXORUBICIN], the “Ratio IC50” value came to 9 in the test on CCRF-CEM [1] and 62 in the test with CCRF-CEM [5]. Besides, the IC50 worked out at 550 nM in test [2], 3710 nM in test [3] and 60 nM in the test on CCRF-CEM [4].

For the origin of these results see ChEMBL document CHEMBL1142957, “Total structure and inhibition of tumor cell proliferation of laxaphycins” (J Med Chem, 2007).
